Measured values as given in ChEMBL document CHEMBL1137710, “Synthesis and in vitro antitumor activity of new quinoxaline derivatives” (2009).

Legend:
Type in all cases: functional
MDA-MB-435 = assay: Growth inhibition of human MDA-MB-435 cells after 48 hrs by sulforhodamine B assay; settings: MDA-MB-435, 48 h
Summary of the method: (§1)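 NCI 60-human-tumor-cell-line panel, with compounds tested over a 5-log dose range. Values are taken from dose-response curves as log10 molar concentrations: GI50 is 50% net growth inhibition, TGI is total growth inhibition, and LC50 is 50% net cell death.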

OVCAR-4 = assay: Growth inhibition of human OVCAR4 cells after 48 hrs by sulforhodamine B assay; settings: OVCAR-4, 48 h; summary of the method: as §1
IGROV-1 = assay: Growth inhibition of human IGROV1 cells after 48 hrs by sulforhodamine B assay; settings: IGROV-1, 48 h; summary of the method: as §1
NCI-H460 [1] = assay: Growth inhibition of human NCI-H460 cells after 48 hrs by sulforhodamine B assay; settings: NCI-H460, 48 h; summary of the method: as §1
A549 = assay: Growth inhibition of human A549 cells after 48 hrs by sulforhodamine B assay; settings: A549, 48 h; summary of the method: as §1
SK-OV-3 = assay: Growth inhibition of human SKOV3 cells after 48 hrs by sulforhodamine B assay; settings: SK-OV-3, 48 h; summary of the method: as §1
MCF7 [2] = assay: Growth inhibition of human MCF7 cells after 48 hrs by sulforhodamine B assay; settings: MCF7, 48 h; summary of the method: as §1
COLO 205 = assay: Growth inhibition of human COLO205 cells after 48 hrs by sulforhodamine B assay; settings: COLO 205, 48 h; summary of the method: as §1
RXF 393 = assay: Growth inhibition of human RXF393 cells after 48 hrs by sulforhodamine B assay; settings: RXF 393, 48 h; summary of the method: as §1
U-251 = assay: Growth inhibition of human U251 cells after 48 hrs by sulforhodamine B assay; settings: U-251, 48 h
Summary of the method: (§2)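 Run in the NCI 60-human-tumour-cell-line panel, tested over a 5-log dose range. Dose–response curves gave three values per cell line, each as a log10 molar concentration: GI50 (50% inhibition of net cell growth), TGI (total inhibition of net growth) and LC50 (50% net cell death). The mean graph midpoint is the arithmetic mean over all lines, with insensitive lines entered at the highest concentration tested.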

UACC-62 = assay: Growth inhibition of human UACC62 cells after 48 hrs by sulforhodamine B assay; settings: UACC-62, 48 h; summary of the method: as §2
TK-10 = assay: Growth inhibition of human TK10 cells after 48 hrs by sulforhodamine B assay; settings: TK-10, 48 h; summary of the method: as §2
SNB-19 = assay: Growth inhibition of human SNB19 cells after 48 hrs by sulforhodamine B assay; settings: SNB-19, 48 h; summary of the method: as §2
UACC-257 = assay: Growth inhibition of human UACC257 cells after 48 hrs by sulforhodamine B assay; settings: UACC-257, 48 h; summary of the method: as §2
SF-268 [3] = assay: Anticancer activity against human SF268 cells assessed as cell growth at 100 uM after 48 hrs by sulforhodamine B assay; settings: SF-268, 48 h, read-out: Activity
SF-295 = assay: Growth inhibition of human SF295 cells after 48 hrs by sulforhodamine B assay; settings: SF-295, 48 h; summary of the method: as §1
M14 = assay: Growth inhibition of human M14 cells after 48 hrs by sulforhodamine B assay; settings: M14, 48 h; summary of the method: as §1
PC-3 = assay: Growth inhibition of human PC3 cells after 48 hrs by sulforhodamine B assay; settings: PC-3, 48 h; summary of the method: as §1
DU-145 = assay: Growth inhibition of human DU145 cells after 48 hrs by sulforhodamine B assay; settings: DU-145, 48 h; summary of the method: as §1
SW-620 = assay: Growth inhibition of human SW620 cells after 48 hrs by sulforhodamine B assay; settings: SW-620, 48 h; summary of the method: as §2
SK-MEL-5 = assay: Growth inhibition of human SK-MEL-5 cells after 48 hrs by sulforhodamine B assay; settings: SK-MEL-5, 48 h; summary of the method: as §1
MDA-MB-231 = assay: Growth inhibition of human MDA-MB-231 cells after 48 hrs by sulforhodamine B assay; settings: MDA-MB-231, 48 h; summary of the method: as §1
OVCAR-8 = assay: Growth inhibition of human OVCAR8 cells after 48 hrs by sulforhodamine B assay; settings: OVCAR-8, 48 h; summary of the method: as §1
HCT-116 = assay: Growth inhibition of human HCT116 cells after 48 hrs by sulforhodamine B assay; settings: HCT-116, 48 h; summary of the method: as §1
NCI-H460 [4] = assay: Anticancer activity against human NCI-H460 cells assessed as cell growth at 100 uM after 48 hrs by sulforhodamine B assay; settings: NCI-H460, 48 h, read-out: Activity
SF-268 [5] = assay: Growth inhibition of human SF268 cells after 48 hrs by sulforhodamine B assay; settings: SF-268, 48 h; summary of the method: as §1
MCF7 [6] = assay: Anticancer activity against human MCF7 cells assessed as cell growth at 100 uM after 48 hrs by sulforhodamine B assay; settings: MCF7, 48 h, read-out: Activity
[7] = Growth inhibition of human […] cells after 48 hrs by sulforhodamine B assay; summary of the method: as §1
SK-MEL-28 = assay: Growth inhibition of human SK-MEL-28 cells after 48 hrs by sulforhodamine B assay; settings: SK-MEL-28, 48 h; summary of the method: as §1
NCI-H23 = assay: Growth inhibition of human NCI-H23 cells after 48 hrs by sulforhodamine B assay; settings: NCI-H23, 48 h; summary of the method: as §1
[8] = read-out: pLC50 (the source's name) (converted)

COc1ccc(CNc2nc3cc(N)cc(N)c3nc2-c2ccccc2)cc1
GI50 (MDA-MB-435): 10 µM | CC50 (MDA-MB-435; [8]): 46.8 µM | TGI (MDA-MB-435; read-out: pTGI (converted)): 21.9 µM | GI50 (OVCAR-4): 8.13 µM | CC50 (OVCAR-4; [8]): 47.9 µM | TGI (OVCAR-4; read-out: pTGI (converted)): 21.4 µM | GI50 (IGROV-1): 12.9 µM | CC50 (IGROV-1; [8]): 56.2 µM | TGI (IGROV-1; read-out: pTGI (converted)): 26.9 µM | GI50 (NCI-H460 [1]): 20.4 µM | LC50 (50% net cell kill) (NCI-H460 [1]): > 100 µM | TGI (NCI-H460 [1]; read-out: pTGI (converted)): 47.9 µM | GI50 (A549): 21.4 µM | LC50 (A549): > 100 µM | TGI (A549; read-out: pTGI (converted)): 60.3 µM | CC50 (SK-OV-3; [8]): > 100 µM | TGI (SK-OV-3; read-out: pTGI (converted)): 57.5 µM | GI50 (MCF7 [2]): 13.2 µM | CC50 (MCF7 [2]; [8]): 53.7 µM | TGI (MCF7 [2]; read-out: pTGI (converted)): 26.3 µM | GI50 (COLO 205): 15.5 µM | LC50 (50% net cell kill) (COLO 205): 74.1 µM | TGI (COLO 205; read-out: pTGI (converted)): 33.9 µM | GI50 (RXF 393): 5.37 µM | CC50 (RXF 393; [8]): 44.7 µM | TGI (RXF 393; read-out: pTGI (converted)): 18.2 µM | GI50 (U-251): 13.5 µM | LC50 (50% net cell kill) (U-251): 51.3 µM | TGI (U-251; read-out: pTGI (converted)): 26.3 µM | GI50 (UACC-62): 14.8 µM | CC50 (UACC-62; [8]): 58.9 µM | TGI (UACC-62; read-out: pTGI (converted)): 29.5 µM | GI50 (TK-10): 28.2 µM | CC50 (TK-10; [8]): > 100 µM | TGI (TK-10; read-out: pTGI (converted)): 57.5 µM | GI50 (SNB-19): 41.7 µM | LC50 (SNB-19): > 100 µM | TGI (SNB-19; read-out: pTGI (converted)): > 100 µM | GI50 (UACC-257): 16.2 µM | CC50 (UACC-257; [8]): 56.2 µM | TGI (UACC-257; read-out: pTGI (converted)): 30.2 µM | growth at 100 µM (SF-268 [3]): 0% | GI50 (SF-295): 17.8 µM | LC50 (50% net cell kill) (SF-295): 58.9 µM | TGI (SF-295; read-out: pTGI (converted)): 32.4 µM | GI50 (M14): 18.2 µM | CC50 (M14; [8]): 57.5 µM | TGI (M14; read-out: pTGI (converted)): 32.4 µM | GI50 (PC-3): 10.2 µM | CC50 (PC-3; [8]): 72.4 µM | TGI (PC-3; read-out: pTGI (converted)): 27.5 µM | GI50 (DU-145): 21.9 µM | CC50 (DU-145; [8]): > 100 µM | TGI (DU-145; read-out: pTGI (converted)): 57.5 µM | GI50 (SW-620): 12.9 µM | CC50 (SW-620; [8]): 70.8 µM | TGI (SW-620; read-out: pTGI (converted)): 30.2 µM | GI50 (SK-MEL-5): 17.8 µM | CC50 (SK-MEL-5; [8]): 56.2 µM | TGI (SK-MEL-5; read-out: pTGI (converted)): 31.6 µM | GI50 (MDA-MB-231): 2.88 µM | CC50 (MDA-MB-231; [8]): 64.6 µM | TGI (MDA-MB-231; read-out: pTGI (converted)): 13.8 µM | GI50 (OVCAR-8): 14.8 µM | CC50 (OVCAR-8; [8]): > 100 µM | TGI (OVCAR-8; read-out: pTGI (converted)): 39.8 µM | GI50 (HCT-116): 14.5 µM | LC50 (concentration causing 50% net cell death) (HCT-116): 52.5 µM | TGI (HCT-116; read-out: pTGI (converted)): 27.5 µM | growth at 100 µM (NCI-H460 [4]): 0% | GI50 (SF-268 [5]): 9.77 µM | LC50 (SF-268 [5]): 49 µM | TGI (SF-268 [5]; read-out: pTGI (converted)): 21.9 µM | growth at 100 µM (MCF7 [6]): 0% | GI50 [7]: 4.17 µM | LC50 [7]: > 100 µM | TGI ([7]; read-out: pTGI (converted)): 15.8 µM | GI50 (SK-MEL-28): 17.4 µM | CC50 (SK-MEL-28; [8]): 60.3 µM | TGI (SK-MEL-28; read-out: pTGI (converted)): 32.4 µM | GI50 (NCI-H23): 17 µM | LC50 (50% net cell kill concentration) (NCI-H23): 70.8 µM | TGI (NCI-H23; read-out: pTGI (converted)): 34.7 µM
